# Beta cell apopt – beta cell apoptosis inhibition; actives 0.8% (n = 300,000); AID 435005; INS-1E cytokine-induced death, ATP luminescence, 48 h; percent of positive-control rescue, neutral wells zero; protection from apoptosis, % (no concentration beside the values);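 active = Every replicate reaches about 75%, or at least half do and their mean reaches it too, limit read from the data; inconclusive = At least half of replicates reach the limit but their mean does not; inactive = Under half of replicates reach the limit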;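 note: higher means more ATP so stronger rescue from cytokine killing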
# CSC inhib – blocks cancer stem cells; AID 2717; cancer stem cell-like cells viability, luminescence; inhibition, % at 7.5 µM; actives 1.1% (n = 300,000); in the data active = inhibition above about 75%; inconclusive = no clear call, values can overlap the other calls; tested in HMLE shEcad cells
# WT yeast gro inh – growth inhibition of WT yeast, mitochondrial fusion screen; mitochondrial fusion phenotypic screen, WT strain; inhibition, % at 10 µM; actives 2.1% (n = 190,000); in the data active = inhibition above about 58%; tested in S. cerevisiae
# SUMO Mot1 rescue – SUMOylation pathway inhibition by Mot1-301 growth rescue; S. cerevisiae Mot1-301 growth rescue, ATP luminescence, 38.5C; percent above DMSO median, 100 means doubled; growth rescue, % at 18.8 µM; actives 1% (n = 320,000); AID 2716;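 active = every valid replicate shows activation above 250% relative to neutral control wells; inactive = the rest, any valid replicate at or below 250%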
# Efflux pump mplx – blocks antifungal efflux pumps in multiplex yeast assay | S. cerevisiae Candida pump triplex, Nile Red efflux | inhibition, % at 10 µM | actives 0.44% (n = 330,000) | AID 485275;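 active = plate passing quality check with inhibition over a set limit, or well fluorescence over plate mean plus 4 SD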;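 note: Nile Red retained in pooled yeast measured as flow cytometry median fluorescence; higher means more Nile Red kept so more efflux inhibition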
# T cruzi repl – blocks replication of Trypanosoma cruzi. AID 1885. actives 1.4% (n = 300,000). inhibition, % (no concentration beside the values). T. cruzi beta-gal in NIH3T3, luminescence, 90 h;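 active = mean inhibition across valid replicates above about 55%, limit read from the data; inconclusive = mean below that limit but half or more replicates reach it; inactive = mean below it, under half of replicates reach it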;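 note: signal also drops with host cell toxicity which is not excluded here; higher percent means less beta-gal luminescence so fewer parasites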
#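 compound dosing = single 50 nL compound addition per well in DMSO | material = NIH/3T3 host cells with β-galactosidase reporter T. cruzi | input = 5,000 host fibroblasts per well | timing = ≥90 h infection period, 3 h prior cell attachment | read-out basis = percent inhibition of parasite-derived β-gal signal | detection = GalScreen β-gal luminescence, detergent lysis, 60 min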
# Numbers stand for hits; - = inactive; ? = inconclusive; . = no result given; + = active, no number. In the library only some 4.8% were active in any assay of this set; here they are far more common.
SMILES,Beta cell apopt,CSC inhib,WT yeast gro inh,SUMO Mot1 rescue,Efflux pump mplx,T cruzi repl
O=C(NNC(=O)c1ccccc1-n1cccc1)c1ccc(Cl)nc1,-,.,.,-,-,.
O=C(NCCc1ccccc1)C(=O)NCC1OCCN1S(=O)(=O)c1cc(F)ccc1F (stereo not given),-,-,.,-,-,-
CN(C)S(=O)(=O)c1ccc(C(=O)NC(=O)CSc2nncs2)cc1,-,-,.,-,-,.
O=C1N(Cc2cccc(Cl)c2)C[C@@H]2C[C@@H](c3c[nH]c4ccccc34)N3CCC[C@@]123,-,-,-,-,-,58
Cc1cc(N2CCCCC2)nc(-c2ccc(Br)cc2)n1,-,-,65.9,.,-,-
Cc1nc(Nc2ccncc2)c2oc3ccccc3c2n1,-,-,.,-,-,73
N#Cc1c2n(c3c(N)ncnc13)CCCCC2,-,-,.,-,-,-
CCCOP(=O)(OCCC)C(Nc1ccc(C(C)C)cc1)c1ccc([N+](=O)[O-])cc1 (stereo not given),-,-,73.7,-,-,-
C/C(=N\Nc1cc(N2CCCCC2)nc(C)n1)c1ccc(Br)cc1,-,105.0,.,-,-,72.0
Cc1cccc2c(C(=O)N3CCN(c4ccccn4)CC3)cc(-c3cccc(Br)c3)nc12,111.7,-,.,-,-,-
COc1cccc(-c2cccc(NC(=O)C3CCN(C4CCOCC4)CC3)c2)c1,.,.,.,.,-,-
CC(Oc1ccc(F)cc1)C(=O)Nc1ccccc1C(=O)N1CCCCC1 (stereo not given),-,.,.,-,-,.
CNC(=S)N1CCN(c2ccc([N+](=O)[O-])cc2)CC1,-,-,67,-,-,-
Cc1c(O)cc2c(c1O)C(=O)CC(c1ccccc1)O2 (stereo not given),-,77,.,-,-,-
O=C(COc1ccc2c3c(c(=O)oc2c1)CCC3)NCCCN1CCCC1=O,-,-,.,-,-,-
Cc1c(C(=O)OCC(C)C)[nH]c2c1C(=O)CC(c1cccs1)C2 (stereo not given),-,-,-,-,-,55
Cc1ccc(-c2cc(NC(=O)CCl)n(-c3ccccc3)n2)cc1,-,95.7,-,-,-,-
NC(=S)N/N=C/c1ccc(Br)o1,-,-,-,-,-,-
COc1cccc(C2C3=C(N=c4s/c(=C\c5cccc(O)c5)c(=O)n42)c2ccccc2CC3)c1OC (stereo not given),-,91,-,-,-,-
Cc1onc(-c2ccccc2)c1-c1csc(N/N=C/c2ccccc2Cl)n1,.,-,.,-,-,.
CCc1ccc(-c2cc(C)no2)cc1S(=O)(=O)N1CCN(c2ccc(F)cc2)CC1,-,-,.,-,-,-
CC(=O)N(Cc1cc(=O)[nH]c2ccccc12)c1ccccc1,-,-,-,-,-,-
O=C(NCC1(c2ccccc2)CCCC1)c1cccc(Br)c1,-,-,-,-,-,-
Cc1ccnc(NC(=O)Cc2ccc([N+](=O)[O-])cc2)c1,-,.,-,363.6,-,-
CCOC(=O)c1cnc(-n2nc(C)cc2C)nc1NNc1nc(-c2ccccc2)cc(-c2ccccc2)n1,118,128,-,-,-,-
SMILES,Beta cell apopt,CSC inhib,WT yeast gro inh,SUMO Mot1 rescue,Efflux pump mplx,T cruzi repl
CCCNC(=O)CSc1nnc(-c2ccccc2Br)n1-c1cccc(C(F)(F)F)c1,-,-,-,-,-,-
COC(=O)C(CC(C)C)NC(=O)c1cccs1 (stereo not given),-,-,-,-,-,.
Cn1nnnc1Sc1ncnc2scc(-c3ccc(C(F)(F)F)cc3)c12,-,94,.,-,-,.
O=C(NCc1ccc(C(=O)O)cc1)OCc1ccccc1,-,-,-,-,-,-
O=C(CC1C(=O)NCCN1Cc1cccc(C(F)(F)F)c1)NCCc1cnccn1 (stereo not given),-,-,.,-,-,-
CCOC(=O)c1cc(-c2ccccc2)sc1NC(=O)CN1C(=O)NC(CC)(c2ccc(F)cc2)C1=O (stereo not given),-,-,-,-,-,60
CN(Cc1ccc(Cl)cc1)C(=O)COC(=O)CSc1ccc([N+](=O)[O-])cc1,-,.,.,-,-,.
O=C(Nc1ccc(C(F)(F)F)cc1)N1CCN(c2ccnc3cc(Cl)ccc23)CC1,-,89,.,-,-,69
CC(Oc1ccc(Cl)cc1)c1ccc(C#N)c(=O)[nH]1 (stereo not given),-,-,-,-,-,-
O=C(COc1ccc(Cl)cc1Cl)NCCCCc1ccccc1,-,-,76,-,-,-
Cc1ccccc1C(=O)NNC(=O)CSc1nnc(C)n1-c1ccccc1,-,.,-,-,-,-
CCCCn1c(CN2CCN(c3cccc(Cl)c3)CC2)nc2c1c(=O)n(C)c(=O)n2C,-,-,71.8,-,-,-
CN(c1ccc(C(=O)NCCCn2ccnc2)cc1)S(C)(=O)=O,-,-,.,-,-,-
O=C(O)C12CC3CC(C1)CC(n1ncc(NCc4ccccc4)c(Cl)c1=O)(C3)C2,-,-,-,-,-,-
Cc1noc(C)c1COc1ccc(C(=O)OCC(=O)NCCN2C(=O)CSC2=O)cc1,-,-,-,-,-,-
Cc1cc(C)c2nc(N3CCCC(C(=O)NC4CCCC4)C3)sc2c1 (stereo not given),.,-,.,-,-,-
COc1ccccc1NS(=O)(=O)c1cc(N=N/C(C(=O)Nc2ccc(Cl)cc2)=C(/C)O)ccc1C,-,-,.,-,-,.
Cc1cc(OC(=O)c2cc([N+](=O)[O-])ccc2Cl)c([N+](=O)[O-])c(=O)[nH]1,-,-,.,-,-,-
CCn1c(CSCc2ccc(C)cc2)nnc1SCC(=O)NCc1ccccc1,-,-,-,-,-,-
O=C(O)C1=C(OCc2ccc(F)c(F)c2)C(=O)NCC1,-,-,-,-,-,-
CCC(CC)C(=O)c1c[nH]c(C(=O)NCCCN2CCOCC2)c1,-,-,82,-,-,-
COc1cc(-c2nc3ccc(C)cn3c2NCc2ccccc2)ccc1SC1CCCCC1,110,-,.,-,-,-
CCN1C(=O)/C(=C\c2ccncc2)SC1=Nc1ccc(C)c(C)c1,-,84,-,-,-,-
COC(=O)Nc1sc2c(c1C(N)=O)CCC(C)C2 (stereo not given),-,-,-,.,-,-
O=C1CCC(C(=O)OCC(=O)N2N=C3/C(=C/c4ccccc4)CCCC3C2c2ccccc2)N1 (stereo not given),-,-,-,-,-,-
SMILES,Beta cell apopt,CSC inhib,WT yeast gro inh,SUMO Mot1 rescue,Efflux pump mplx,T cruzi repl
COc1ccc(NC(=O)c2sc3nc(N4CCOCC4)c4c(c3c2N)CC(C(C)C)OC4)c(OC)c1 (stereo not given),-,-,.,-,-,-
O=C(CNc1ccc2ccccc2c1)N/N=C/c1ccc([N+](=O)[O-])o1,-,-,-,-,-,68.5
CCN(CC)C(=O)COc1ccc(-c2nnc(Nc3ccc(OC)c(C(=O)NC)c3)c3ccccc23)cc1,.,-,.,-,-,-
CC(=O)Nc1ccc(S(=O)(=O)NCCC(=O)OCCN2C(=O)c3ccccc3C2=O)cc1,-,-,73.3,-,-,.
CCc1ccc(/C=C2/SC(N3CCOCC3)=NC2=O)cc1,-,-,.,-,-,-
Cc1cc(C)n(-c2nc(NCC(C)O)c3c4c(sc3n2)COC(C)(C)C4)n1 (stereo not given),-,-,-,-,-,-
CNC(=O)c1sc(N2N=C3/C(=C/c4ccccc4)CCCC3C2c2ccccc2)nc1C (stereo not given),98,-,-,-,-,-
CSCC[C@H](NC(=O)c1ccc2c(c1)OCO2)c1nnc2ccccn12,-,-,.,-,-,-

# Screening data from PubChem BioAssay.
